In experiment [1] the target is Mu-type opioid receptor (Cavia porcellus, UniProt P97266). The experiment is described as follows: Displacement of beta-[3H]FNA from mu opioid receptor in guinea pig brain membrane. In kind it is cell membranes.
In experiment [2] the target is Mu-type opioid receptor (Rattus norvegicus) (UniProt P33535). As to the kind of experiment: Inhibition of [3H]naloxone binding to mu opioid receptor in rat brain membrane. In kind it is cell membranes.
Experiment [3] has as its target Mu-type opioid receptor (Cavia porcellus) (UniProt P97266). The experiment is described as follows: Ratio of compound IC50 to beta-FNA IC50 for mu opioid receptor in guinea pig brain membrane. It counts as cell membranes.
Experiment [4] has as its target T1, Mu-type opioid receptor (Homo sapiens, UniProt P35372). As to the kind of experiment: Displacement of [3H]DAMGO from mu opioid receptor expressed in CHO cells after 90 mins by scintillation counting. It counts as cell-based. The essentials:
(§1)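 Competitive radioligand binding on CHO cells stably expressing MOR or DOR. Radioligand was [3H]DAMGO for MOR and [3H]DPDPE for DOR. IC50 values were measured under standard conditions.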

The target in experiment [5] is Delta-type opioid receptor (Homo sapiens, UniProt P41143). As to the kind of experiment: Displacement of [3H]DPDPE from delta opioid receptor expressed in CHO cells after 90 mins by scintillation counting. It counts as cell-based. The essentials:
as §1

In experiment [6] the target is T1, Mu-type opioid receptor. The experiment is described as follows: Displacement of [3H]DAMGO from mu opioid receptor expressed in CHO cells after 90 mins by scintillation counting relative to dermorphin. It counts as cell-based.
The nature of experiment [7]: Selectivity ratio of IC50 for delta opioid receptor to IC50 for mu opioid receptor. In short, it runs like this:
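MOR selectivity was calculated as the ratio of DOR IC50 to MOR IC50. Both IC50s came from CHO-cell binding, with [3H]DPDPE as the DOR radioligand and [3H]DAMGO as the MOR radioligand. Ratios depend on the radioligand concentration used.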

In experiment [8] the target is T1, Mu-type opioid receptor. As to the kind of experiment: Ratio of dermorphin IC50 to compound IC50 for mu opioid receptor expressed in CHO cells. In kind it is cell-based.
Experiment [9] has as its target T1, Mu-type opioid receptor. The experiment is described as follows: Inhibition of [3H]DAMGO binding to mu opioid receptor expressed in CHO cells after 90 mins by WRIB assay. It counts as cell-based. The essentials: (§2)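 Wash-resistant inhibition of binding in MOR-expressing CHO cell membranes. Membranes were incubated with peptide, either near its IC50 or at higher concentrations, then washed extensively to remove noncovalently bound ligand. Remaining [3H]DAMGO binding was then measured and expressed as % inhibition against untreated control. Acetylated reversible analogues were run alongside to verify that the wash was complete.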

Experiment [10] has as its target T1, Mu-type opioid receptor. The note with it: CHO; 0.11 nM.
Experiment [11] can be described thus: Ratio of dermorphin selectivity for mu opioid receptor over delta opioid receptor to compound selectivity for mu opioid receptor over delta opioid receptor.
The target of experiment [12] is T1, Mu-type opioid receptor. The note with it: CHO; 0.43 nM.
For experiment [13], the target named is T1, Mu-type opioid receptor. As to the kind of experiment: Inhibition of [3H]DAMGO binding to mu opioid receptor expressed in CHO cells at 0.4 nM after 90 mins by WRIB assay. It counts as cell-based. The essentials:
as §2

For experiment [14], the target named is T1, Mu-type opioid receptor. The experiment is described as follows: Inhibition of [3H]DAMGO binding to mu opioid receptor expressed in CHO cells at 7 nM after 90 mins by WRIB assay. In kind it is cell-based. In short, it runs like this: as §2
Experiment [15] addresses Mu-type opioid receptor (Rattus norvegicus) (UniProt P33535). The experiment is described as follows: (§3) Inhibition of [3H]DAMGO binding to mu opioid receptor in rat brain membrane. It counts as cell membranes.
For experiment [16], the target named is Mu-type opioid receptor (Rattus norvegicus, UniProt P33535). The experiment is described as §3. It counts as cell membranes.
Chain of Mu-type opioid receptor (Rattus norvegicus, UniProt P33535) (P33535 whole entry): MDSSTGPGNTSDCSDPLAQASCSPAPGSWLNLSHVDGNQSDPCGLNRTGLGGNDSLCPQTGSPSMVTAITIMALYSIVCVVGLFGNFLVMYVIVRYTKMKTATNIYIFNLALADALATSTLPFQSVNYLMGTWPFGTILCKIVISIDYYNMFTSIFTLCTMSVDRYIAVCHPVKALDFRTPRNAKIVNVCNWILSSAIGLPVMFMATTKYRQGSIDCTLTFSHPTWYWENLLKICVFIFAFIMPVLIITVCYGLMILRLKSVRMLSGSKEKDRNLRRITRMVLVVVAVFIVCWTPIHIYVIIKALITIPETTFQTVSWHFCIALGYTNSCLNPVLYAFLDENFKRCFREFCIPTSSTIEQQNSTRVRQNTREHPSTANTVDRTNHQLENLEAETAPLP

The structures appear in SMILES notation. Calls of active or inactive are those of the source. The rule behind the calls is not given here. Numbered stars: 1 amine (or outer) side, 2 acyl side, 3 side chain; on linkers, the order of the positions; unused ones are H or OH. Square brackets hold non-standard residues; d marks the D form. Peptide text beside a SMILES is read from it. X6 = O=C(CBr)N(CCCC[C@@H](N[*:1])C(=O)[*:2])C(=O)CBr; X1 = O=C(CBr)N(CCC[C@@H](N[*:1])C(=O)[*:2])C(=O)CBr; X7 = CC(=O)N(CCCC[C@@H](N[*:1])C(=O)[*:2])C(C)=O; X8 = CC(=O)N(CCC[C@@H](N[*:1])C(=O)[*:2])C(C)=O; X5 = O=C([C@@H](CCCCN(N=C=S)N=C=S)N[*:1])[*:2]; X4 = O=C([C@@H](CCCN(N=C=S)N=C=S)N[*:1])[*:2]

Chain of Mu-type opioid receptor (Cavia porcellus) (P97266 whole entry): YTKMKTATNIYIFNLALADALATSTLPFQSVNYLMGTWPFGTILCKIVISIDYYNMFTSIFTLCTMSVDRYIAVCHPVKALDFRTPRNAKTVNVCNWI
T1 sequence (P35372 whole entry): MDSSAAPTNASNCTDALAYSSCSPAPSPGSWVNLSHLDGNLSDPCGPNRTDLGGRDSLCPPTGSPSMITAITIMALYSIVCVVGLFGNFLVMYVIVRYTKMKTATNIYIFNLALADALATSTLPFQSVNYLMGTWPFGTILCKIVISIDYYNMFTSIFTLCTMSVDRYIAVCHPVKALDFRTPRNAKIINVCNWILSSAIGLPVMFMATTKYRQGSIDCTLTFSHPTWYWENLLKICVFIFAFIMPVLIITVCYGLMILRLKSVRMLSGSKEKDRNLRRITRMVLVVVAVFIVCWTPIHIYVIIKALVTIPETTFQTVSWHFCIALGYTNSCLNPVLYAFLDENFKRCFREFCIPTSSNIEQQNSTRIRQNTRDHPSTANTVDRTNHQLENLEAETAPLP
Chain of Delta-type opioid receptor (P41143 whole entry): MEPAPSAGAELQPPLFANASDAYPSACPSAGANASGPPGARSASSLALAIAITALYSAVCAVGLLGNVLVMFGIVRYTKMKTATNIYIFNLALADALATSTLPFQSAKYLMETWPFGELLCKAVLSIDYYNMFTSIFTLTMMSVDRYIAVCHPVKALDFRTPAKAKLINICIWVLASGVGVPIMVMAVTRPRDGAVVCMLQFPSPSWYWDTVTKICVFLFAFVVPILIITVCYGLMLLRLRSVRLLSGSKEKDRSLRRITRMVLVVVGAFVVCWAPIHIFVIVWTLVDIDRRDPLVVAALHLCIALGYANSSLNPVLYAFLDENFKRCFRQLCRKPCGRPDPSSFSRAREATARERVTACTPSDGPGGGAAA
Chain of Mu-type opioid receptor (Rattus norvegicus) (P33535 whole entry): as the sequence (P33535 whole entry) above
Chain of Mu-type opioid receptor (Cavia porcellus, UniProt P97266) (P97266 whole entry): as the sequence (P97266 whole entry) above

As to `COC(=O)/C=C/C(=O)N[C@@H]1CC[C@@]2(O)[C@H]3Cc4ccc(O)c5c4[C@@]2(CCN3CC2CC2)[C@H]1O5`, the IC50 at Mu-type opioid receptor [1] turned out to be 2.2 nM.

Regarding `C[C@@H](NC(=O)[C@@H](N)Cc1ccc(O)cc1)C(=O)NCC(=O)N(C)c1ccccc1`, the inhibition entry in [2] was “Dose-dependent effect”.

`N[C@@H](Cc1ccc(O)cc1)C(=O)N[C@H](CCCN(C(=O)CBr)C(=O)CBr)C(=O)N[C@@H](Cc1ccccc1)C(=O)NCC(=O)N[C@@H](Cc1ccc(O)cc1)C(=O)N1CCC[C@H]1C(=O)N[C@@H](CO)C(=O)O` (H-Y[X1]FGYPS-OH): the Ratio IC50 in experiment [3] turned out to be 3; in experiment [7], 3110; on Mu-type opioid receptor [8] it was 7. For the same molecule, the IC50 at Mu-type opioid receptor [4] came to 0.11 nM; in experiment [5], 342 nM. This molecule also gave an Activity at Mu-type opioid receptor [6] of 6.54. Besides, the inhibition result at Mu-type opioid receptor [9] is “Dose-dependent effect”. In addition, the inhibition entry on Mu-type opioid receptor [10] is “inactive”.

As to `N[C@@H](Cc1ccc(O)cc1)C(=O)N[C@H](CCCN(N=C=S)N=C=S)C(=O)N[C@@H](Cc1ccccc1)C(=O)NCC(=O)N[C@@H](Cc1ccc(O)cc1)C(=O)N1CCC[C@H]1C(=O)N[C@@H](CO)C(=O)O` (H-Y[X4]FGYPS-OH), the Ratio IC50 came to 3 in [3] and 29 in [7]. Moreover, the IC50 worked out at 0.81 nM at Mu-type opioid receptor [4] and 23.8 nM in [5]. The molecule also gave an Activity at Mu-type opioid receptor [6] of 0.89. The Ratio in [11] was found to be 9. Also, the inhibition on Mu-type opioid receptor [12] is 40%.

Regarding `N[C@@H](Cc1ccc(O)cc1)C(=O)N[C@H](CCCCN(N=C=S)N=C=S)C(=O)N[C@@H](Cc1ccccc1)C(=O)NCC(=O)N[C@@H](Cc1ccc(O)cc1)C(=O)N1CCC[C@H]1C(=O)N[C@@H](CO)C(=O)O` (H-Y[X5]FGYPS-OH), the IC50 at Mu-type opioid receptor [4] was 0.38 nM; in experiment [5] it was 97.1 nM. This molecule returned an Activity at Mu-type opioid receptor [6] of 1.89. Further, the Ratio IC50 is 255 in experiment [7] and 2 on Mu-type opioid receptor [8]. Besides, the figures for the inhibition result at Mu-type opioid receptor [9] and on Mu-type opioid receptor [13] were “Dose-dependent effect” and 31%, respectively.

For `N[C@@H](Cc1ccc(O)cc1)C(=O)N[C@H](CCCCN(C(=O)CBr)C(=O)CBr)C(=O)N[C@@H](Cc1ccccc1)C(=O)NCC(=O)N[C@@H](Cc1ccc(O)cc1)C(=O)N1CCC[C@H]1C(=O)N[C@@H](CO)C(=O)O` (H-Y[X6]FGYPS-OH), the results for the Ratio IC50 in [3] and in experiment [7] were 3 and 73, respectively. The results for the IC50 (on Mu-type opioid receptor [4]; in [5]) were 5.23 nM and 382 nM, respectively. This molecule returned an Activity at Mu-type opioid receptor [6] of 0.14. The Ratio in [11] was 4. The molecule also yielded an inhibition at Mu-type opioid receptor [14] of 32%.

As for `CC(=O)N(CCCC[C@@H](NC(=O)[C@@H](N)Cc1ccc(O)cc1)C(=O)N[C@@H](Cc1ccccc1)C(=O)NCC(=O)N[C@@H](Cc1ccc(O)cc1)C(=O)N1CCC[C@H]1C(=O)N[C@@H](CO)C(=O)O)C(C)=O` (H-Y[X7]FGYPS-OH), the IC50 was determined as 29.8 nM at Mu-type opioid receptor [4] and 436 nM in [5]. The Activity at Mu-type opioid receptor [6] was 0.02. Further, the Ratio IC50 in experiment [7] is 15.

Turning to `CC(=O)N(CCC[C@@H](NC(=O)[C@@H](N)Cc1ccc(O)cc1)C(=O)N[C@@H](Cc1ccccc1)C(=O)NCC(=O)N[C@@H](Cc1ccc(O)cc1)C(=O)N1CCC[C@H]1C(=O)N[C@@H](CO)C(=O)O)C(C)=O` (H-Y[X8]FGYPS-OH), the IC50 was found to be 4.25 nM at Mu-type opioid receptor [4] and 272 nM in [5]. The same molecule came in with an Activity on Mu-type opioid receptor [6] of 0.17. Besides, the Ratio IC50 in experiment [7] is 64.

With `CC(C)C[C@@H](CSSc1ncccc1[N+](=O)[O-])NC(=O)[C@H](Cc1ccccc1)NC(=O)CNC(=O)C(C)NC(=O)[C@@H](N)Cc1ccc(O)cc1` (stereo in doubt), in [15], the inhibition entry was “Dose-dependent effect”. The same molecule had an IC50 on Mu-type opioid receptor [16] of 19 nM.

These data come from ChEMBL document CHEMBL1154775, “Discovery of dermorphin-based affinity labels with subnanomolar affinity for mu opioid receptors” (J Med Chem, 2009).
